Source: ChEMBL document CHEMBL2169753, “Pharmacophore-based virtual screening and biological evaluation of small molecule inhibitors for protein arginine methylation” (J Med Chem, 2012)
Active and inactive are the calls of the source. No cut-off for these calls is given here.

What was measured:
LNCaP [1] = assay: Inhibition of cell proliferation of human LNCAP cells in regular medium after 3 days; assay type: functional
Procedure, shortened: (§1)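 LNCaP C-81 cells (passage 80–120) grown in phenol red-positive RPMI 1640 with 5% FBS, 2 mM glutamine, 50 µg/ml gentamicin at 37°C, 5% CO2. Plated at 2×10³ cells/well for 3 days, then exposed to compound (DMSO stock diluted 1000×; DMSO-matched controls) for 3 days. Cells counted with an image-based counter and normalized to control. Three independent experiments in triplicate, mean ± SD.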

LNCaP [2] = assay: Inhibition of cell proliferation of human LNCAP cells in steroid reduced condition after 3 days; assay type: functional
Procedure, shortened: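 C-81 cells (passage 80–120) plated at 2×10³ cells/well for 3 days, then starved 2 days in phenol red-free RPMI 1640 with 5% charcoal/dextran-treated FBS, 2 mM glutamine, 50 µg/ml gentamicin and 1 nM DHT. Refed with this medium, then treated for 3 days (solvent controls). Cells counted and normalized to control. Three independent experiments in triplicate, mean ± SD.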

LNCaP [3] = assay: Antiproliferative activity against human LNCAP cells in regular medium after 3 days; assay type: functional, cell-based; procedure, shortened: as §1
Histone H4 [4] = target: T1, Histone H4 (Homo sapiens, UniProt P62805); assay: Binding affinity to fluorescein-labeled Histone H4(1-20) by spectrofluorometry
Procedure, shortened: (§2)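 H4(1-20) peptide bearing fluorescein on a Dpr residue, 1 µM, in 50 mM HEPES pH 8.0, 10 mM NaCl, 1 mM DTT at 30°C. Titrated with compound from 1 to 100 µM. Excitation 498 nm; emission intensity followed at 523–524 nm. Kd taken from the fluorescence titration.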

[5] = target: Protein arginine N-methyltransferase 5 (Homo sapiens) (UniProt O14744); assay: Inhibition of His6x-tagged PRMT5 expressed in Escherichia coli BL21 (DE3) using Histone H4(1-20 substrate in the presence of [14C] SAM assessed as residual activity at 30 uM by liquid scintillation counting
Chain of Protein arginine N-methyltransferase 5 (Homo sapiens) (O14744 whole entry): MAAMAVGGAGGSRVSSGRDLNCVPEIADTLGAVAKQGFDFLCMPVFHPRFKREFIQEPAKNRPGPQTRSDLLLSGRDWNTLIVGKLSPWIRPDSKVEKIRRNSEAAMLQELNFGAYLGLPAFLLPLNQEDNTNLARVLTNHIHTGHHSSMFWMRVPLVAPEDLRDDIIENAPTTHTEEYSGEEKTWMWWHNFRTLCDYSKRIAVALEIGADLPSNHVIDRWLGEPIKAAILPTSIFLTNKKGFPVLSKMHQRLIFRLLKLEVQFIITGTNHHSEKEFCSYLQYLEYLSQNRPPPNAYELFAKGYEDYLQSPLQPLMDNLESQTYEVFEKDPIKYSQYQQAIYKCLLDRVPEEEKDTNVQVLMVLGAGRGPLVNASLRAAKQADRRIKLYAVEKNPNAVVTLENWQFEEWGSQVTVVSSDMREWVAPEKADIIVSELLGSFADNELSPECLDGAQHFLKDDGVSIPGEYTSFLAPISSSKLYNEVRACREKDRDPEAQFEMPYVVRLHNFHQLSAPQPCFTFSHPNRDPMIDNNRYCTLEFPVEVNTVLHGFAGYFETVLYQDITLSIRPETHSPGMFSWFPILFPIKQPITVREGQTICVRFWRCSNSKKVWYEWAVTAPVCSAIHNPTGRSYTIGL
Procedure, shortened: (§3)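 Recombinant PRMT4 (0.3 µM) with H3(1-31) at 400 µM, or PRMT5 (1 µM) with H4(1-20) at 2 µM. Substrate and 5 µM [14C]-SAM preincubated 5 min in 50 mM HEPES pH 8.0, 10 mM NaCl, 1 mM DTT at 30°C before enzyme was added. Reactions run 2 h (PRMT4) or 6 h 30 min (PRMT5), with or without 30 µM compound in 2% DMSO. Stopped on P81 paper, washed with NaHCO3, counted by scintillation. Activity normalized to no-inhibitor control.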

[6] = target: T2, Histone-arginine methyltransferase CARM1 (Homo sapiens) (UniProt Q86X55); assay: Inhibition of His6x-tagged PRMT4 expressed in Escherichia coli BL21 (DE3) using Histone H3(1-31) substrate in the presence of [14C] SAM assessed as residual activity at 30 uM by liquid scintillation counting; procedure, shortened: as §3
T2 sequence (whole entry): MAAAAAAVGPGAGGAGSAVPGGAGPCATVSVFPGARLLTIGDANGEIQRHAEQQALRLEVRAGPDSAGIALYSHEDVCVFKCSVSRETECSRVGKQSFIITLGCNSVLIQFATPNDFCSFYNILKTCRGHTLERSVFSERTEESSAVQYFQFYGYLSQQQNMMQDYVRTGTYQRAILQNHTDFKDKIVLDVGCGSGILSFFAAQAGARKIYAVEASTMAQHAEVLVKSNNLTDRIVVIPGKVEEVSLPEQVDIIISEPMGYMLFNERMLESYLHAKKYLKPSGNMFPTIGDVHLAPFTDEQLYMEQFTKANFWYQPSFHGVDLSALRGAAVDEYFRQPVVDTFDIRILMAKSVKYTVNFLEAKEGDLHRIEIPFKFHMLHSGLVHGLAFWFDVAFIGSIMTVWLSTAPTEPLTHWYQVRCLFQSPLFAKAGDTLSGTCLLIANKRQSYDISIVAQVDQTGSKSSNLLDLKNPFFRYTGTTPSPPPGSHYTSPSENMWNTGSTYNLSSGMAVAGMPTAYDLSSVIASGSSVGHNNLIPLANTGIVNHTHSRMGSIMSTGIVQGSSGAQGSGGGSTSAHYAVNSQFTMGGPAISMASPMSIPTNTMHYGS

[7] = target: Histone acetyltransferase p300 (Homo sapiens, UniProt Q09472); assay: Inhibition of recombinant p300 HAT domain using Histone H4(1-20) substrate assessed as inhibition of histone acetyltransferase activity after 10 mins by liquid scintillation counting
Chain of Histone acetyltransferase p300 (Q09472 whole entry, the tested form may be a part): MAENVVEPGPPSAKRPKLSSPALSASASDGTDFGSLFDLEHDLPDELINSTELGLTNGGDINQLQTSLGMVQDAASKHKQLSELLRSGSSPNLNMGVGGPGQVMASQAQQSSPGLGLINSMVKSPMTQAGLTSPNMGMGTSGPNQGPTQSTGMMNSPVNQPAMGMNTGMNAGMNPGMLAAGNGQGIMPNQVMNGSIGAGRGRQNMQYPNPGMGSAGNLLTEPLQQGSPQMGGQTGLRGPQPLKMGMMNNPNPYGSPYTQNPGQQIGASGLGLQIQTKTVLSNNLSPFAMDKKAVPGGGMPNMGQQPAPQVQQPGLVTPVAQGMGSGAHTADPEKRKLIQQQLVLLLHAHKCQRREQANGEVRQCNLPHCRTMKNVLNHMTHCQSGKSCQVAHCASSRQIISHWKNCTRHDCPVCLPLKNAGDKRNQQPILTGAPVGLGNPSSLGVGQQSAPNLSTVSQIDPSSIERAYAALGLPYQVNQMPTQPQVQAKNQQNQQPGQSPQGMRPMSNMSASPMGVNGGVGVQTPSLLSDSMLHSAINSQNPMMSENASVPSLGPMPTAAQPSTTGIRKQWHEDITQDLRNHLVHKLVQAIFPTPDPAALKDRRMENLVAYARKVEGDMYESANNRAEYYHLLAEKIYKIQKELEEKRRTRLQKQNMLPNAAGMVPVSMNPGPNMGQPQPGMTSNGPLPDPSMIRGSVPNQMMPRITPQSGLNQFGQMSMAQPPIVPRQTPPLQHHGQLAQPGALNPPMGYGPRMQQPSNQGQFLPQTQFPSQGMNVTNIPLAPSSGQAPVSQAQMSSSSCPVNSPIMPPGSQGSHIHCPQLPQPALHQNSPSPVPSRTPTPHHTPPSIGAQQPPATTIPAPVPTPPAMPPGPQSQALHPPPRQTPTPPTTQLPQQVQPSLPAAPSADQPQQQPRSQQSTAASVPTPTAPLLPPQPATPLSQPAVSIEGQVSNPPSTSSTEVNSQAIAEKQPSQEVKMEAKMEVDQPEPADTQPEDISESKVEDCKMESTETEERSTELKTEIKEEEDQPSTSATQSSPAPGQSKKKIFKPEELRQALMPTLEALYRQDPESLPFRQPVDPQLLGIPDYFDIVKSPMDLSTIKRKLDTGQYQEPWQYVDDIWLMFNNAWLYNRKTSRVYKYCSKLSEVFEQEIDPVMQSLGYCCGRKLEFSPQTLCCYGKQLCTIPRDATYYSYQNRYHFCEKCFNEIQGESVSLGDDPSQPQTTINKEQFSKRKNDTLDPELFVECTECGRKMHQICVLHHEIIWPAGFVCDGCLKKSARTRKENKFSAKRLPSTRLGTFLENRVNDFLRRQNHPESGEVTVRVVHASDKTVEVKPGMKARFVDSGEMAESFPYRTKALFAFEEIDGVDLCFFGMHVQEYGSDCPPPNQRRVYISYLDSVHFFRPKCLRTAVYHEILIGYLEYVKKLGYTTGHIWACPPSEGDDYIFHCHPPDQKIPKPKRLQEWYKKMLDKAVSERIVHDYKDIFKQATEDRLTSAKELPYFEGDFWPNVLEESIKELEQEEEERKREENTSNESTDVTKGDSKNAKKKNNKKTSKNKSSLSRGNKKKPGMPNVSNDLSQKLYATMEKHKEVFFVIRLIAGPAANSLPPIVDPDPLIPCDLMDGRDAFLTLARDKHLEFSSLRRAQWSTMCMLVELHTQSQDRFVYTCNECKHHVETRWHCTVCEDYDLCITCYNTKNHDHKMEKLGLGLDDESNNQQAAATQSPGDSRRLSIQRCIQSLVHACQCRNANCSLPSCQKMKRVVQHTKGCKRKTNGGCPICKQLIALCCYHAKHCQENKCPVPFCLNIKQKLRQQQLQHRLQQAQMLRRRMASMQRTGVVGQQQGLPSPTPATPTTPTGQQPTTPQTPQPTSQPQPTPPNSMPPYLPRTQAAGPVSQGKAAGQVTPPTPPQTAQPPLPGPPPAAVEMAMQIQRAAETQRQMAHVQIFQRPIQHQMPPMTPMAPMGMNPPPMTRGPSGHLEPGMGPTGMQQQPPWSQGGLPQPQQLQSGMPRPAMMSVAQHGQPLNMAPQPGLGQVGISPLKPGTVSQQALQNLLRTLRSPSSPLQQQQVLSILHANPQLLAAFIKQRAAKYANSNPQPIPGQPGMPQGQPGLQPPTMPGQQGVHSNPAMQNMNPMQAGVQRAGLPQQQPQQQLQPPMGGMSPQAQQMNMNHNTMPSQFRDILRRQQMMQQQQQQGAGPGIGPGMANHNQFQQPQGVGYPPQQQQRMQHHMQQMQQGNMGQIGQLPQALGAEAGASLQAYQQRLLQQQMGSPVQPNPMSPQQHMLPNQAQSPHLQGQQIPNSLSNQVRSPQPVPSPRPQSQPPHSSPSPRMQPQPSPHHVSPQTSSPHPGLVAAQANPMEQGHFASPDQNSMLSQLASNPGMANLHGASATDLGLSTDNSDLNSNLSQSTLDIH
Procedure, shortened: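 p300 HAT domain (residues 1287–1666), 0.03 µM, incubated with 10 µM H4-20, 5 µM [14C]-acetyl CoA and increasing compound in 50 mM HEPES pH 8.0, 50 mM NaCl, 0.5 mM DTT, 1 mM EDTA at 30°C for 10 min. Stopped on P81 paper and counted by liquid scintillation. Fractional activity plotted against concentration to give IC50.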

Histone H4 [8] = target: T1, Histone H4; assay: Binding affinity to fluorescein-labeled Histone H4(1-20) assessed as peptide fluorescence quenching by spectrofluorometry; procedure, shortened: as §2

SMILES	inhibition (INH) (LNCaP [1]) [%]	inhibition (INH) (LNCaP [2]) [%]	inhibition (LNCaP [3])	Kd (Histone H4 [4]) [µM]	Activity [5] [%]	Activity [6] [%]	IC50 [7] [µM]	inhibition [7]	Activity (Histone H4 [8])
O=C(NN=C1C=CC(=NOS(=O)(=O)c2ccccc2)C=C1)c1cc2ccccc2cc1O	70	30	Dose-dependent effect						
O=C(c1ccc(O)c(NC(=O)c2cccc3ccccc23)c1)c1ccc(O)c(NC(=O)c2cccc3ccccc23)c1	32			23.8	20	38	15.2	Dose-dependent effect	Active
